In ChEMBL document CHEMBL1144880, “Identification of phenylisoxazolines as novel and viable antibacterial agents active against Gram-positive pathogens” (J Med Chem, 2003):
Values after ≈ are worked out from the molar mass of the structure shown.

Columns and labels:
[1] = Plasma clearance in Male Sprague-Dawley Rat (48.9 mg/kg po); type: ADME, organism-based
How it was run: (§1)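 Male Sprague-Dawley rats dosed intravenously or orally. Intact compound measured in plasma by HPLC-UV after protein-precipitation sample preparation. Half-life reported as harmonic mean apparent terminal disposition half-life. Bioavailability is absolute oral bioavailability. Some comparator values are archival data.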

[2] = Plasma clearance in Male Sprague-Dawley Rat (8.98 mg/kg iv); type: ADME, organism-based; how it was run: as §1
[3] = Absolute oral bioavailability in Male Sprague-Dawley Rat (48.9 mg/kg po); type: ADME, organism-based; settings: in vivo; how it was run: as §1
[4] = Absolute oral bioavailability in Male Sprague-Dawley Rat (8.98 mg/kg iv); type: ADME, organism-based; settings: in vivo; how it was run: as §1
[5] = Cmax value in Male Sprague-Dawley Rat at dose 48.9 (mg/kg po); type: ADME, organism-based; design: dose 48.9 mg/kg, route oral; settings: in vivo; how it was run: as §1
[6] = Cmax value in Male Sprague-Dawley Rat at dose 8.98 (mg/kg iv); type: ADME, organism-based; design: dose 8.98 mg/kg, route intravenous; settings: in vivo; how it was run: as §1
[7] = Tmax value in Male Sprague-Dawley Rat at dose 48.9 (mg/kg po) [tmax (h)]; type: ADME, organism-based; settings: in vivo; how it was run: as §1
[8] = Volume distribution in Male Sprague-Dawley Rat (8.98 mg/kg iv); type: ADME, organism-based; settings: in vivo, read-out: Vss
How it was run: (§2)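 Male Sprague-Dawley rats given the compound intravenously. Intact compound in plasma was measured by HPLC-UV after protein-precipitation sample preparation.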

[9] = Harmonic mean apparent terminal disposition half-life [t1/2beta (h)] in Male Sprague-Dawley Rat at dose 48.9 (mg/kg po); type: ADME, organism-based; settings: in vivo, read-out: T1/2 beta (converted); how it was run: as §1
[10] = Harmonic mean apparent terminal disposition half-life [t1/2beta (h)] in Male Sprague-Dawley Rat at dose 8.98 (mg/kg iv); type: ADME, organism-based; settings: in vivo, read-out: T1/2 beta (converted); how it was run: as §1
CYP2C9 [11] = biological target: T1, CYP2C9 (Homo sapiens, UniProt P11712); assay: Inhibition of heterologously expressed human Cytochrome P450 2C9 at 10 uM; type: ADME; design: scale not given: the % may be the effect or the level left; settings: read-out: Control of P-450 marker
T1 sequence (P11712 whole entry): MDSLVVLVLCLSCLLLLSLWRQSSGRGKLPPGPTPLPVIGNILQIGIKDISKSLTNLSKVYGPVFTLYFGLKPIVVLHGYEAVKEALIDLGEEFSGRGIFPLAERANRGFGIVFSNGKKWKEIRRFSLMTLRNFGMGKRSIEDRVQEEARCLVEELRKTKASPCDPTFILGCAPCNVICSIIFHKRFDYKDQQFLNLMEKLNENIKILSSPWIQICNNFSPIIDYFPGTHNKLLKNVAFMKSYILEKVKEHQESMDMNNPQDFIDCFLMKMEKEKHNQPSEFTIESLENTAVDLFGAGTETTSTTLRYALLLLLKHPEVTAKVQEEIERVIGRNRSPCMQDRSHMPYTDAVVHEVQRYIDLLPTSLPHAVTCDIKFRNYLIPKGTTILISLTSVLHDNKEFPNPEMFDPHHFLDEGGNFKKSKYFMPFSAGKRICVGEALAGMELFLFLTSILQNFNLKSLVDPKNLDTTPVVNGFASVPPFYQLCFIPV
How it was run: (§3)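 Human cDNA-expressed CYP1A2, 2C9, 2D6 and 3A4 microsomes incubated with compound at 10 or 100 µM plus CYP marker substrates. Marker metabolite formation quantified by HPLC with radiochemical detection and expressed as % of control, mean ± SD of triplicates.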

CYP2C9 [12] = biological target: T1, CYP2C9; assay: Inhibition of heterologously expressed human Cytochrome P450 2C9 at 100 uM; type: ADME; design: scale not given: the % may be the effect or the level left; settings: read-out: Control of P-450 marker; how it was run: as §3
CYP2D6 [13] = biological target: T2, CYP2D6 (Homo sapiens, UniProt P10635); assay: Inhibition of heterologously expressed human Cytochrome P450 2D6 at 100 uM; type: ADME; design: scale not given: the % may be the effect or the level left; settings: read-out: Control of P-450 marker; how it was run: as §3
T2 sequence (P10635 whole entry): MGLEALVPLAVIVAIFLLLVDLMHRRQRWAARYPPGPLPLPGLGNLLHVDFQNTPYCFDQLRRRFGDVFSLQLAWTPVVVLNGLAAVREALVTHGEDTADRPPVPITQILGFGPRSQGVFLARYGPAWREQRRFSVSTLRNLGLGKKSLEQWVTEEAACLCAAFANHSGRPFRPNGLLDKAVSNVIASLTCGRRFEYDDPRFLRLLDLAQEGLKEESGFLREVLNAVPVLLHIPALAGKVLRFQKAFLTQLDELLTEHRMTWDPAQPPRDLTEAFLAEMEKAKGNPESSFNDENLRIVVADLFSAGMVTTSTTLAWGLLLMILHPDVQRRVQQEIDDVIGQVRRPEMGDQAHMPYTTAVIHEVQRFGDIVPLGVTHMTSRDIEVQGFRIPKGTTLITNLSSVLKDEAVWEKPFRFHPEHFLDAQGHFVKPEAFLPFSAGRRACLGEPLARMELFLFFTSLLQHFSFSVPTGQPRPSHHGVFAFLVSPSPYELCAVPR

CYP2D6 [14] = biological target: T2, CYP2D6; assay: Inhibition of heterologously expressed human Cytochrome P450 2D6 at 10 uM; type: ADME; design: scale not given: the % may be the effect or the level left; settings: read-out: Control of P-450 marker; how it was run: as §3
CYP3A4 [15] = biological target: T3, CYP3A4 (Homo sapiens, UniProt P08684); assay: Inhibition of heterologously expressed human Cytochrome P450 3A4 at 10 uM; type: ADME; design: scale not given: the % may be the effect or the level left; settings: read-out: Control of P-450 marker; how it was run: as §3
T3 sequence (P08684 whole entry): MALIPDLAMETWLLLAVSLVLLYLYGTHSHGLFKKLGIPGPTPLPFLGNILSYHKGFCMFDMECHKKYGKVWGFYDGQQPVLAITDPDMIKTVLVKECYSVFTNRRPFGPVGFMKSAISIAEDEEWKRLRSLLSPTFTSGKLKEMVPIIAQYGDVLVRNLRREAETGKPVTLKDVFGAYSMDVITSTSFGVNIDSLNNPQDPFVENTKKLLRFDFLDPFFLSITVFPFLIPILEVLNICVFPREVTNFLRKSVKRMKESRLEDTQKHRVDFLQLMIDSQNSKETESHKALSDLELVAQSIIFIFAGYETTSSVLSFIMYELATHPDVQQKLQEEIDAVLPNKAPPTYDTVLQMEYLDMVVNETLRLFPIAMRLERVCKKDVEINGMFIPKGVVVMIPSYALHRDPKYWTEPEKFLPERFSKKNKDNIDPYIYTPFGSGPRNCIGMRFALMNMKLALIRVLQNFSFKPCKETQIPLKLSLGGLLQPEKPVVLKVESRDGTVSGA

CYP3A4 [16] = biological target: T3, CYP3A4; assay: Inhibition of heterologously expressed human Cytochrome P450 3A4 at 100 uM; type: ADME; design: scale not given: the % may be the effect or the level left; settings: read-out: Control of P-450 marker; how it was run: as §3
CYP1A2 [17] = biological target: T4, CYP1A2 (Homo sapiens, UniProt P05177); assay: Inhibition of heterologously expressed human Cytochrome P450 1A2 at 10 uM; type: ADME; design: scale not given: the % may be the effect or the level left; settings: read-out: Control of P-450 marker; how it was run: as §3
T4 sequence (P05177 whole entry): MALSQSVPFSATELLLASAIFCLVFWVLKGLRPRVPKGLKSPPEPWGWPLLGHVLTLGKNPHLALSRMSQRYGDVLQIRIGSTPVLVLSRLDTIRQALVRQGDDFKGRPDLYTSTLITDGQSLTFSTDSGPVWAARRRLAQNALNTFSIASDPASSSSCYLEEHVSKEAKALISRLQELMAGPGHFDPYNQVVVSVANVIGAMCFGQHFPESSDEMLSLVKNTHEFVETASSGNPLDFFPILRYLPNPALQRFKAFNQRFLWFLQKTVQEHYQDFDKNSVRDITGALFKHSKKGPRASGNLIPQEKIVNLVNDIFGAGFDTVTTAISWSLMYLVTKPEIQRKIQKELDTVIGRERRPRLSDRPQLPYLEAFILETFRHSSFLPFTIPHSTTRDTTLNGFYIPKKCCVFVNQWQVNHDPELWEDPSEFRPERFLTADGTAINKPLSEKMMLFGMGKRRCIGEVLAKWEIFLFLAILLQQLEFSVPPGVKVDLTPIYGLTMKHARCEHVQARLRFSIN

CYP1A2 [18] = biological target: T4, CYP1A2; assay: Inhibition of heterologously expressed human Cytochrome P450 1A2 at 100 uM; type: ADME; design: scale not given: the % may be the effect or the level left; settings: read-out: Control of P-450 marker; how it was run: as §3
Enterococcus faecalis = assay: In vitro minimum inhibitory concentration (MIC) against Enterococcus faecalis UC9217; type: functional
How it was run: (§4)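 MIC determined by standard broth microdilution, defined as the lowest drug concentration (µg/mL) inhibiting visible growth.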

Escherichia coli = assay: In vitro minimum inhibitory concentration (MIC) against Escherichia coli UC6674; type: functional; how it was run: as §4
Haemophilus influenzae = assay: In vitro minimum inhibitory concentration (MIC) against Haemophilus influenzae UC30063; type: functional; how it was run: as §4
Homo sapiens = species: Homo sapiens; assay: Compound was evaluated for metabolic stability via In vitro Human 5E6 cell at 25 uM concentration; type: functional
Moraxella catarrhalis = assay: In vitro minimum inhibitory concentration (MIC) against Moraxella catarrhalis UC30610; type: functional; how it was run: as §4
Mus musculus [19] = assay: In Vivo effective dose required for antibacterial activity in a systemic mouse infection model (SMIM) upon oral administration against Staphylococcus aureus UC9213; type: functional
How it was run: (§5)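 Compound was given orally at 1 and 5 h after infection. Deaths were monitored for at least 6 days, and ED50 (dose curing 50% of mice) was calculated by probit analysis.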

Rattus norvegicus = species: Rattus norvegicus; assay: Compound was evaluated for metabolic stability via In vitro Rat 5E6 cell at 50 uM concentration; type: functional
Streptococcus pneumoniae = assay: In vitro minimum inhibitory concentration (MIC) against Streptococcus pneumoniae UC9912; type: functional; how it was run: as §4
Staphylococcus aureus [20] = assay: In vitro minimum inhibitory concentration (MIC) against Staphylococcus aureus UC12673; type: functional; how it was run: as §4
Staphylococcus aureus [21] = assay: In vitro minimum inhibitory concentration (MIC) against Staphylococcus aureus UC9213; type: functional; how it was run: as §4
[22] = test system: Staphylococcus epidermidis; assay: In vitro minimum inhibitory concentration (MIC) against Staphylococcus epidermidis UC12084; type: functional; how it was run: as §4
[23] = Plasma clearance in Male Sprague-Dawley Rat (10.1 mg/kg iv); type: ADME, organism-based; how it was run: as §1
[24] = Plasma clearance in Male Sprague-Dawley Rat (49.4 mg/kg po); type: ADME, organism-based; how it was run: as §1
[25] = Absolute oral bioavailability in Male Sprague-Dawley Rat (10.1 mg/kg iv); type: ADME, organism-based; settings: in vivo; how it was run: as §1
[26] = Absolute oral bioavailability in Male Sprague-Dawley Rat (49.4 mg/kg po); type: ADME, organism-based; settings: in vivo; how it was run: as §1
[27] = Cmax value in Male Sprague-Dawley Rat at dose 49.4 (mg/kg po); type: ADME, organism-based; design: dose 49.4 mg/kg, route oral; settings: in vivo; how it was run: as §1
[28] = Tmax value in Male Sprague-Dawley Rat at dose 49.4 (mg/kg po) [tmax (h)]; type: ADME, organism-based; settings: in vivo; how it was run: as §1
[29] = Volume distribution in Male Sprague-Dawley Rat (10.1 mg/kg iv); type: ADME, organism-based; settings: in vivo, read-out: Vss; how it was run: as §2
[30] = Harmonic mean apparent terminal disposition half-life [t1/2beta (h)] in Male Sprague-Dawley Rat at dose 10.1 (mg/kg iv); type: ADME, organism-based; settings: in vivo, read-out: T1/2 beta (converted); how it was run: as §1
[31] = Harmonic mean apparent terminal disposition half-life [t1/2beta (h)] in Male Sprague-Dawley Rat at dose 49.4 (mg/kg po); type: ADME, organism-based; settings: in vivo, read-out: T1/2 beta (converted); how it was run: as §1
Mus musculus [32] = assay: In Vivo effective dose required for antibacterial activity in a systemic mouse infection model (SMIM) upon peroral administration against Staphylococcus aureus UC9213; type: functional; settings: po; how it was run: as §5
[33] = Cmax value in Male Sprague-Dawley Rat at dose 10.1 (mg/kg iv); type: ADME, organism-based; design: dose 10.1 mg/kg, route intravenous; settings: in vivo; how it was run: as §1

SMILES: CC(=O)NC[C@H]1CC(c2ccc(N3CCOCC3)c(F)c2)=NO1
- CL/F [1]: 8.6 mL/min/kg
- clearance [2]: 12.4 mL/min/kg
- bioavailability [3]: 143%
- bioavailability [4]: 100%
- Cmax [5]: 12200 ng/mL
- Cmax [6]: 17700 ng/mL
- Tmax [7]: 192 min
- Vd [8]: 0.6 L/kg
- half-life [9]: 36 min
- half-life [10]: 28.2 min
- activity at 10 µM (CYP2C9 [11]): 92.1%
- activity at 100 µM (CYP2C9 [12]): 95.8%
- activity at 100 µM (CYP2D6 [13]): 103%
- activity at 10 µM (CYP2D6 [14]): 101%
- activity at 10 µM (CYP3A4 [15]): 88.9%
- activity at 100 µM (CYP3A4 [16]): 92.1%
- activity at 10 µM (CYP1A2 [17]): 100%
- activity at 100 µM (CYP1A2 [18]): 102%
- MIC (Enterococcus faecalis): 8 µg/mL (≈ 24.9 µM)
- MIC (Escherichia coli): > 16 µg/mL
- MIC (Haemophilus influenzae): > 16 µg/mL
- Remaining at 40 min (Homo sapiens): 100%
- MIC (Moraxella catarrhalis): 16 µg/mL (≈ 49.8 µM)
- ED50 (Mus musculus [19]): 16.5 mg/kg
- Remaining at 40 min (Rattus norvegicus): 87%
- MIC (Streptococcus pneumoniae): 1 µg/mL (≈ 3.11 µM)
- MIC (Staphylococcus aureus [20]): 4 µg/mL (≈ 12.4 µM)
- MIC (Staphylococcus aureus [21]): 4 µg/mL (≈ 12.4 µM)
- MIC [22]: 2 µg/mL (≈ 6.22 µM)

SMILES: CC(=O)NC[C@H]1CC(c2ccc(N3CCN(C(=O)CO)CC3)c(F)c2)=NO1
- clearance [23]: 26.2 mL/min/kg
- CL/F [24]: 30.8 mL/min/kg
- bioavailability [25]: 100%
- bioavailability [26]: 86%
- Cmax [27]: 6170 ng/mL
- Tmax [28]: 150 min
- Vd [29]: 0.95 L/kg
- half-life [30]: 36.6 min
- half-life [31]: 42 min
- MIC (Enterococcus faecalis): 4 µg/mL (≈ 10.6 µM)
- MIC (Escherichia coli): > 16 µg/mL
- MIC (Haemophilus influenzae): > 16 µg/mL
- Remaining at 40 min (Homo sapiens): 101%
- MIC (Moraxella catarrhalis): 8 µg/mL (≈ 21.1 µM)
- ED50 (Mus musculus [32]): 9.1 mg/kg
- Remaining at 40 min (Rattus norvegicus): 100%
- MIC (Streptococcus pneumoniae): 1 µg/mL (≈ 2.64 µM)
- MIC (Staphylococcus aureus [20]): 4 µg/mL (≈ 10.6 µM)
- MIC (Staphylococcus aureus [21]): 4 µg/mL (≈ 10.6 µM)
- MIC [22]: 1 µg/mL (≈ 2.64 µM)
- Cmax [33]: 17700 ng/mL
